# Test results taken from ChEMBL document CHEMBL3745692, “Novel iodoacetamido benzoheterocyclic derivatives with potent antileukemic activity are inhibitors of STAT5 phosphorylation” (Eur J Med Chem, 2016).
# Key:
# K562 [1] = test: Cell cycle arrest in human K562 cells assessed as accumulation at G2M-phase at 3 uM for 24 hrs by propidium iodide staining based flow cytometry (reference value: 12.89%); format: functional
# How it was run: (§1)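 K562 cells in RPMI 1640 with 10% FCS, penicillin/streptomycin and L-glutamine, 5% CO2, 37 °C; exposed 24 h. Cells washed in ice-cold PBS, resuspended at 1×10^6/mL in hypotonic solution of propidium iodide 50 µg/mL in 0.1% sodium citrate plus 0.03% nonidet P-40 for 30 min. DNA content read as single-parameter flow cytometry histograms; phase distribution modelled.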
# K562 [2] = test: Antiproliferative activity against human K562 cells after 48 hrs by trypan blue dye exclusion assay; format: functional, cell-based; details: K562, 48 h
# K562 [3] = test: Cell cycle arrest in human K562 cells assessed as accumulation at G1 phase at 3 uM for 24 hrs by propidium iodide staining based flow cytometry (reference value: 39.27%); format: functional; how it was run: as §1
# K562 [4] = test: Cell cycle arrest in human K562 cells assessed as accumulation at S-phase at 3 uM for 24 hrs by propidium iodide staining based flow cytometry (reference value: 47.84%); format: functional; how it was run: as §1
# K562 [5] = test: Induction of apoptosis in human K562 cells after 48 hrs by annexinV and propidium iodide staining based flow cytometry; format: functional, cell-based; details: K562, 48 h
# How it was run: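 After 48 h drug exposure, 1×10^6 cells were washed in PBS and spun at 200×g for 5 min. They were stained with FITC-annexin V plus propidium iodide for 15 min at 20 °C and annexin V-positive cells counted by flow cytometry. Apoptosis was also scored morphologically with acridine orange/ethidium bromide, counting at least 300 cells. AC50 is the concentration inducing apoptosis in 50% of cells; mean ± SE from two to three experiments.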
# [6] = molecular target: T1, Signal transducer and activator of transcription 5A (Homo sapiens) (UniProt P42229); test: Inhibition of STAT5 phosphorylation in human K562 cells at 3 uM after 24 hrs by flow cytometry (reference value: 315.56); format: cell-based
# T1 sequence (whole entry): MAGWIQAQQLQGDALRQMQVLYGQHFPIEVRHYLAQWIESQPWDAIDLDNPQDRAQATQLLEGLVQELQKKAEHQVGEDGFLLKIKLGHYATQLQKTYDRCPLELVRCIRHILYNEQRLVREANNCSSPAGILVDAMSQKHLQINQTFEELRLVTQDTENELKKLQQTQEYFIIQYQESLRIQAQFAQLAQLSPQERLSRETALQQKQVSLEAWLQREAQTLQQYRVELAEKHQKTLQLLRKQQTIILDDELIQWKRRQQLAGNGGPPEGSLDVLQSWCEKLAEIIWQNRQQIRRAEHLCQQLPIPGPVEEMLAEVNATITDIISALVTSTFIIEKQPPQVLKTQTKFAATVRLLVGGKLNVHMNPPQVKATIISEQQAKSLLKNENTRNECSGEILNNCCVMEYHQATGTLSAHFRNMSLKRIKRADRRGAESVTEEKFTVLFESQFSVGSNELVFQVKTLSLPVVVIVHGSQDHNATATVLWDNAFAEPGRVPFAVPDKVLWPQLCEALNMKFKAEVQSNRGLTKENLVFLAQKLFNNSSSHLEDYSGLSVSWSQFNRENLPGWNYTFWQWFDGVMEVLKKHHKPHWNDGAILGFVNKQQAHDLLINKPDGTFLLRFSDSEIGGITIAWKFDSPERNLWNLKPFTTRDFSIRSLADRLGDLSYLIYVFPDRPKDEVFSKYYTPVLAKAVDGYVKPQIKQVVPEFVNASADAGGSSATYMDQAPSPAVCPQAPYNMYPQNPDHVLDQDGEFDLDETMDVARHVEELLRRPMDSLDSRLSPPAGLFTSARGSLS
# How it was run: (§2)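 After 24 h exposure, about 1×10^6 K562 cells were PBS-washed and fixed/permeabilised for 20 min at 4 °C. They were then stained for 30 min at 4 °C with PE-conjugated anti-pSTAT5 monoclonal antibody, with an isotype antibody as control. Median fluorescence was read by flow cytometry and compared with untreated cells stained for pSTAT5.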
# K562 [7] = test: Cell cycle arrest in human K562 cells assessed as accumulation at S-phase at 2 uM for 24 hrs by propidium iodide staining based flow cytometry (reference value: 47.84%); format: functional
# How it was run: (§3)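 K562 cells were exposed to compound for 24 h. They were then washed in ice-cold PBS and resuspended at 1×10^6/mL in a hypotonic solution of propidium iodide 50 µg/mL in 0.1% sodium citrate with 0.03% NP-40. After 30 min, DNA content was read by flow cytometry as single-parameter histograms and cell cycle phase distribution (%) was modelled.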
# [8] = molecular target: T1, Signal transducer and activator of transcription 5A (Homo sapiens); test: Inhibition of STAT5 phosphorylation in human K562 cells at 2 uM after 24 hrs by flow cytometry (reference value: 315.56); format: cell-based; how it was run: as §2
# K562 [9] = test: Cell cycle arrest in human K562 cells assessed as accumulation at G1 phase at 2 uM for 24 hrs by propidium iodide staining based flow cytometry (reference value: 39.27%); format: functional; how it was run: as §3
# K562 [10] = test: Cell cycle arrest in human K562 cells assessed as accumulation at G2M-phase at 2 uM for 24 hrs by propidium iodide staining based flow cytometry (reference value: 12.89%); format: functional; how it was run: as §3
# [11] = molecular target: T1, Signal transducer and activator of transcription 5A (Homo sapiens); test: Inhibition of STAT5 phosphorylation in human K562 cells at 2 uM after 24 hrs by flow cytometry relative to control; format: cell-based
# How it was run: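 K562 cells were exposed for 24 h. About 1×10^6 cells were fixed and permeabilized for 20 min at 4 °C, then stained for 30 min at 4 °C with PE-conjugated anti-pSTAT5 monoclonal antibody; an isotype IgG1 antibody served as the background control. Median fluorescence was read by flow cytometry and compared with untreated cells stained for pSTAT5.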
# Tubulin = Tubulin (Bos taurus, UniProt Q6B856+Q862L2+Q862F3); test: Inhibition of bovine brain tubulin polymerization by spectrophotometry
# How it was run: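 Bovine brain tubulin (10 µM) was pre-incubated with varying compound concentrations in glutamate buffer at 30 °C, then cooled to 0 °C. GTP was added ([…] final) and the mixture warmed to 30 °C. Assembly was followed by turbidity at 350 nm.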
# Bos taurus = organism: Bos taurus; test: Inhibition of [3H]colchicine binding to bovine tubulin at 5 uM by DEAE-cellulose filter method
# How it was run: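 Reaction mixtures contained 1 µM tubulin, 5 µM [3H]colchicine and 5 µM test compound. Result is given as % inhibition of colchicine binding ± SD.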
# [12] = molecular target: T1, Signal transducer and activator of transcription 5A (Homo sapiens); test: Inhibition of STAT5 phosphorylation in human K562 cells at 0.75 uM after 24 hrs by flow cytometry (reference value: 315.56); format: cell-based; how it was run: as §2
# K562 [13] = test: Cell cycle arrest in human K562 cells assessed as accumulation at S-phase at 0.75 uM for 24 hrs by propidium iodide staining based flow cytometry (reference value: 47.84%); format: functional; how it was run: as §3
# K562 [14] = test: Cell cycle arrest in human K562 cells assessed as accumulation at G2M-phase at 0.75 uM for 24 hrs by propidium iodide staining based flow cytometry (reference value: 12.89%); format: functional; how it was run: as §3
# K562 [15] = test: Cell cycle arrest in human K562 cells assessed as accumulation at G1 phase at 0.75 uM for 24 hrs by propidium iodide staining based flow cytometry (reference value: 39.27%); format: functional; how it was run: as §3
# [16] = molecular target: T1, Signal transducer and activator of transcription 5A (Homo sapiens); test: Inhibition of STAT5 phosphorylation in human K562 cells at 3 uM after 24 hrs by flow cytometry relative to control; format: cell-based; how it was run: as §2
smiles,measurement,setting,value
COc1cc(C(=O)c2cc3ccc(NC(=O)CI)cc3o2)cc(OC)c1OC,Activity,K562 [1],11.1%
same,IC50,K562 [2],600 nM
same,Activity,K562 [3],37.06%
same,Activity,K562 [4],51.3%
same,AC50,K562 [5],2900 nM
same,Flu intensity,[6],289
Cc1ccc(NC(=O)c2ccc(CN3CCN(C)CC3)cc2)cc1Nc1nccc(-c2cccnc2)n1 [IMATINIB],AC50,K562 [5],680 nM
COc1cc(C(=O)c2cc3cc(NC(=O)CI)cc(OC)c3s2)cc(OC)c1OC,IC50,K562 [2],780 nM
same,Activity,K562 [7],33.7%
same,Flu intensity,[8],201
same,Activity,K562 [9],19.94%
same,AC50,K562 [5],3700 nM
same,Activity,K562 [10],45.36%
COc1cc2oc(C(=O)c3cc(OC)c(OC)c(OC)c3)cc2cc1NC(=O)CI,inhibition,[11],29%
same,IC50,K562 [2],400 nM
same,Activity,K562 [7],52.26%
same,Flu intensity,[8],225
same,Activity,K562 [9],43.33%
same,AC50,K562 [5],2000 nM
same,Activity,K562 [10],4.41%
COc1ccc(C(=O)c2oc3ccccc3c2NC(=O)CI)cc1,IC50,K562 [2],2900 nM
same,AC50,K562 [5],6800 nM
COc1ccc2c(NC(=O)CI)c(C(=O)c3cc(OC)c(OC)c(OC)c3)oc2c1,IC50,Tubulin,1800 nM
same,IC50,K562 [2],120 nM
same,AC50,K562 [5],450 nM
same,inhibition,Bos taurus,54%
COc1cc(C(=O)c2oc3ccc(NC(=O)CI)cc3c2C)cc(OC)c1OC,IC50,K562 [2],18000 nM
same,AC50,K562 [5],26800 nM
COc1cc(C(=O)c2sc3ccccc3c2NC(=O)CI)cc(OC)c1OC,IC50,K562 [2],18000 nM
same,AC50,K562 [5],28000 nM
COc1cc(C(=O)c2cc3cc(NC(=O)CI)cc(OC)c3o2)cc(OC)c1OC,Flu intensity,[12],316
same,IC50,K562 [2],400 nM
same,Activity,K562 [13],57.32%
same,Activity,K562 [14],8.02%
same,Activity,K562 [15],34.66%
same,AC50,K562 [5],2200 nM
COc1cc(C(=O)c2cc3cccc(NC(=O)CI)c3o2)cc(OC)c1OC,IC50,K562 [2],> 50000 nM
same,AC50,K562 [5],> 50000 nM
COc1cc(C(=O)c2[nH]c3ccccc3c2NC(=O)CI)cc(OC)c1OC,Activity,K562 [1],9.39%
same,IC50,K562 [2],500 nM
same,Activity,K562 [3],31.82%
same,inhibition,[16],30%
same,Activity,K562 [4],57.79%
same,AC50,K562 [5],2400 nM
same,Flu intensity,[6],222
COc1cc(C(=O)c2cc3cc(NC(=O)CI)ccc3o2)cc(OC)c1OC,inhibition,[11],19%
same,IC50,K562 [2],600 nM
same,Activity,K562 [7],53.52%
same,Flu intensity,[8],255
same,Activity,K562 [9],39.48%
same,AC50,K562 [5],2900 nM
same,Activity,K562 [10],7%
COc1cc(C(=O)c2oc3c(OC)cccc3c2NC(=O)CI)cc(OC)c1OC,IC50,K562 [2],14000 nM
same,AC50,K562 [5],24000 nM
COc1ccc(C(=O)c2oc3ccccc3c2NC(=O)CI)cc1OC,IC50,K562 [2],22000 nM
same,AC50,K562 [5],48000 nM
COc1cc(C(=O)c2cc3c(NC(=O)CI)cccc3o2)cc(OC)c1OC,IC50,K562 [2],800 nM
same,Activity,K562 [7],53.09%
same,Flu intensity,[8],272
same,Activity,K562 [9],33.67%
same,AC50,K562 [5],4500 nM
same,Activity,K562 [10],16.24%
COc1cc(C(=O)c2sc3cc(C)ccc3c2NC(=O)CI)cc(OC)c1OC,Activity,K562 [1],30.87%
same,IC50,K562 [2],1000 nM
same,Activity,K562 [3],41.47%
same,Activity,K562 [4],27.66%
same,AC50,K562 [5],4700 nM
same,Flu intensity,[6],200
COc1cc(C(=O)c2cc3cc(NC(=O)CI)ccc3s2)cc(OC)c1OC,IC50,K562 [2],800 nM
same,Activity,K562 [7],54.92%
same,Flu intensity,[8],279
same,Activity,K562 [9],32.96%
same,AC50,K562 [5],4200 nM
same,Activity,K562 [10],12.12%
COc1cc(C(=O)c2c(NC(=O)CI)c3ccccc3n2C)cc(OC)c1OC,IC50,K562 [2],4300 nM
same,AC50,K562 [5],8200 nM
COc1ccc2oc(C(=O)c3cc(OC)c(OC)c(OC)c3)c(NC(=O)CI)c2c1,IC50,K562 [2],3200 nM
same,AC50,K562 [5],7800 nM
COc1cc(C(=O)c2c(NC(=O)CI)c3cccc(OC)c3n2C)cc(OC)c1OC,IC50,Tubulin,2000 nM
same,IC50,K562 [2],800 nM
same,Activity,K562 [7],19.55%
same,Flu intensity,[8],58.2
same,Activity,K562 [9],77.64%
same,AC50,K562 [5],4600 nM
same,Activity,K562 [10],2.81%
same,inhibition,Bos taurus,38%
COc1cc(C(=O)c2oc3ccccc3c2NC(=O)CI)cc(OC)c1OC,Activity,K562 [1],3.65%
same,IC50,Tubulin,> 20000 nM
same,IC50,K562 [2],900 nM
same,Activity,K562 [3],75.37%
same,Activity,K562 [4],20.98%
same,AC50,K562 [5],6500 nM
same,Flu intensity,[6],98.3
